Source: PubChem BioAssay (several laboratories)
NPY-Y2 PAM-ag – human NPY-Y2 potentiation or agonism, primary screen | cells expressing NPY-Y2, potentiator/agonist read-out | activation, % at 3.6 µM | actives 0.45% (n = 220,000) | AID 1359; in the data active = activation above about 27%;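 note: cells stimulated with NPY near EC25 plus isoproterenol at EC100; 0% = vehicle plus submaximal agonist and 100% = vehicle plus saturating agonist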
Target sequence (P49146 whole entry, looked up): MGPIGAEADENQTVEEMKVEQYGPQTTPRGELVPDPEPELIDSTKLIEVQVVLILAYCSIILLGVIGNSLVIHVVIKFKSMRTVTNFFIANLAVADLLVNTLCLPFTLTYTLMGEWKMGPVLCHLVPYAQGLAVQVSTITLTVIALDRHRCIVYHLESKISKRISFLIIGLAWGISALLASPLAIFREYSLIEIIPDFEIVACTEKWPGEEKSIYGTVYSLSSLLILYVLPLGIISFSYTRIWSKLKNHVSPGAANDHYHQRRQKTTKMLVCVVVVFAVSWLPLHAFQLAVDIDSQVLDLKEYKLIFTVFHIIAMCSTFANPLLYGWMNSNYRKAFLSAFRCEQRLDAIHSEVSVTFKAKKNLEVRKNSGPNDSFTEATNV
NPY1 pot ag – human NPY-Y1 potentiation or agonism, primary screen; NPY-Y1 expressing cells, potentiator/agonist activation; activation, % at 3.6 µM; actives 0.37% (n = 220,000); AID 1304; in the data active = activation above about 33%, passing the limit was not always enough;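 note: cells stimulated with NPY at EC10 then isoproterenol at EC100; 0% = low agonist plus stimulus and 100% = saturating agonist plus stimulus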
WT yeast gro inh – growth inhibition of WT yeast, mitochondrial fusion screen. mitochondrial fusion phenotypic screen, WT strain. inhibition, % at 10 µM. actives 2.1% (n = 190,000). AID 1362; in the data active = inhibition above about 58%; tested in S. cerevisiae
NPY Y2 blocker – NPY-Y2 (human) receptor antagonism | P49146 | NPY-Y2 expressing cells, antagonist mode | inhibition, % at 2.7 µM | actives 0.99% (n = 140,000); in the data active = inhibition above about 17%;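 note: 0% = vehicle with agonist challenge and 100% = reference antagonist with challenge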
RAM network inh – blocks the yeast RAM network. actives 1.8% (n = 190,000). inhibition, % at 50 µM. AID 868. S. cerevisiae dse1pr::URA3 reporter, 5-FOA growth OD615, 2 d; analog-sensitive cbk1-as2 kinase mutant strain;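 active = inhibition above a set limit, 3 SD over mean compound inhibition, cut at about 8.4% in these data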;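 note: 0% = DMSO-only wells with no growth and 100% = 10 µM 1-NA-PP1 full growth; inhibition rescues growth on 5-FOA so higher OD means more RAM inhibition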
NPY-Y1 antag – blocks the human neuropeptide Y Y1 receptor | actives 1% (n = 200,000) | P25929 | HEK293-CNG Y1 cells, membrane potential fluorescence; NPY at EC95, then isoproterenol | inhibition, % at 3.6 µM;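 active = inhibition above the campaign mean inhibition of all tested compounds plus 3 SD, cut at about 20% in these data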;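 note: 0% = DMSO wells given NPY plus isoproterenol and 100% = isoproterenol alone without NPY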
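material = HEK293 cells with Y1 receptor plus CNG channel | also added = NPY 25 nM then isoproterenol 1 µM plus Ro 20-1724 25 µM | schedule = dye 3 h, compound 60 min room temperature, stimulation 45 min | measured by = membrane potential fluorescence | benchmarks = high control isoproterenol alone, low control NPY with isoproterenol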
RAM 5-FOA – RAM network inhibition, efflux-deficient strain | AID 1305 | shares compounds with RAM network inh | 1,200 tested, under 10 active | max inhibition, % | S. cerevisiae efflux-deficient reporter strain, 5-FOA growth OD615, 2 days; call rule not given here;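 note: plate controls were vehicle for no effect and reference inhibitor for full effect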
* marks the source's active call; other numbers are inactive results. In the library only some 4.9% were active in any assay of this set; here they are far more common.

What do the screens show for `CCCSc1cc(N2CCCC2)nc(-c2ccccc2)n1`?
NPY-Y2 PAM-ag: -7.2; NPY1 pot ag: -24.4; WT yeast gro inh: -10.1; NPY Y2 blocker: 3.9; RAM network inh: 1.5; NPY-Y1 antag: 9.8

What do the screens show for `CCOC(=O)C(C)Sc1nc(-c2cccs2)ccc1C#N` (configuration not stated)?
NPY-Y2 PAM-ag: -8.1; NPY1 pot ag: -11.5; WT yeast gro inh: 4.5; NPY Y2 blocker: 11.5; RAM network inh: 12.9*; NPY-Y1 antag: 11.3; RAM 5-FOA: 2.0

What do the screens show for `COc1ccc(-c2csc(NCc3ccco3)n2)cc1C`?
NPY-Y2 PAM-ag: -6.7; NPY1 pot ag: -10.2; WT yeast gro inh: -9.6; NPY Y2 blocker: 1.3; RAM network inh: 13.1*; NPY-Y1 antag: 1.3; RAM 5-FOA: 5.1

Results for C=CCn1c(SCc2csc(C)n2)nc2sc3c(c2c1=O)CCC(C)C3 (configuration not stated) ?
NPY-Y2 PAM-ag: -19.2; NPY1 pot ag: -7.4; WT yeast gro inh: 49.9; NPY Y2 blocker: 8.2; RAM network inh: 15.3*; NPY-Y1 antag: 4.4; RAM 5-FOA: 2.5

How did O=c1ccc2cc3c4c(c2o1)CCCN4CCC3 do in these assays?
NPY-Y2 PAM-ag: -0.5; NPY1 pot ag: -3.0; WT yeast gro inh: 10.8; RAM network inh: 1.6; NPY-Y1 antag: 5.4

Results for CCCC(CCC)=NNc1ccc(S(=O)(=O)Nc2ccccc2OC)cc1[N+](=O)[O-] ?
NPY-Y2 PAM-ag: -10.1; NPY1 pot ag: -12.8; WT yeast gro inh: 11.2; NPY Y2 blocker: -4.1; RAM network inh: 16.1*; NPY-Y1 antag: -2.5; RAM 5-FOA: 2.1

How did O=S(=O)(Nc1ccc(N=Nc2ccc(O)c3ccccc23)cc1)c1ccccc1 do in these assays?
NPY-Y2 PAM-ag: 61.9*; NPY1 pot ag: 73.0*; WT yeast gro inh: 58.8*; NPY Y2 blocker: -8.2; RAM network inh: 13.5*; NPY-Y1 antag: -13.0; RAM 5-FOA: 2.7

Results for CC(=O)N(CCC(c1ccccc1)c1ccco1)Cc1cccs1 (configuration not stated) ?
NPY-Y2 PAM-ag: -25.0; NPY1 pot ag: -17.6; WT yeast gro inh: 4.0; NPY Y2 blocker: 6.4; RAM network inh: 28.1*; NPY-Y1 antag: 4.9; RAM 5-FOA: 2.2

What do the screens show for `CCCCc1ccc(-c2csc(/C(C#N)=C\c3ccc(C)o3)n2)cc1`?
NPY-Y2 PAM-ag: -2.8; NPY1 pot ag: -21.3; WT yeast gro inh: -2.6; NPY Y2 blocker: 1.6; RAM network inh: 13.8*; NPY-Y1 antag: 12.7; RAM 5-FOA: 6.2

How did COc1ccc(OCC(=O)NNC(=O)c2cccs2)cc1 do in these assays?
NPY-Y2 PAM-ag: -7.9; NPY1 pot ag: -3.2; WT yeast gro inh: 14.2; NPY Y2 blocker: 5.2; RAM network inh: 2.0; NPY-Y1 antag: -0.8

What do the screens show for `CC(C)(C)OC(=O)N[C@@H](Cc1ccccc1)c1nnc(S(=O)(=O)Cc2cccc(F)c2)o1`?
NPY-Y2 PAM-ag: -8.0; NPY1 pot ag: -9.7; WT yeast gro inh: -22.1; NPY Y2 blocker: 2.0; RAM network inh: 2.6; NPY-Y1 antag: 0.1

How did O=C(O)c1ccnc(C(=O)O)c1 do in these assays?
NPY-Y2 PAM-ag: 6.3; NPY1 pot ag: -15.3; WT yeast gro inh: -18.0; NPY Y2 blocker: 3.1; RAM network inh: -0.1; NPY-Y1 antag: 0.6

Results for C=CCN(CC=C)S(=O)(=O)c1ccc(NC(=S)NC(=O)Cc2ccc(OC)cc2)cc1 ?
NPY-Y2 PAM-ag: -11.9; NPY1 pot ag: -9.8; WT yeast gro inh: 25.0; NPY Y2 blocker: 15.1; RAM network inh: 18.9*; NPY-Y1 antag: 17.3; RAM 5-FOA: 4.5

What do the screens show for `Cc1c(C(=O)NN)[nH]c2ccc([N+](=O)[O-])cc12`?
NPY-Y2 PAM-ag: -0.9; NPY1 pot ag: 11.6

Results for O=C(Nc1ccc(Cl)c(Cl)c1)c1ccc(Cn2cc(Cl)cn2)cc1 ?
NPY-Y2 PAM-ag: 5.4; NPY1 pot ag: 2.4; WT yeast gro inh: 78.3*; NPY Y2 blocker: -1.1; RAM network inh: 13.2*; NPY-Y1 antag: -4.5; RAM 5-FOA: 2.3

Results for O=C(COC(=O)c1ccc(Br)c(S(=O)(=O)N2CCOCC2)c1)NCC1CCCO1 (configuration not stated) ?
NPY-Y2 PAM-ag: -21.2; NPY1 pot ag: 6.2; WT yeast gro inh: -2.7; NPY Y2 blocker: 1.2; RAM network inh: -0.5; NPY-Y1 antag: 3.8

Results for O=C(c1ccc(CSc2ccc(Cl)cc2)cc1)N1CCCC1 ?
NPY-Y2 PAM-ag: -8.9; NPY1 pot ag: -26.4; WT yeast gro inh: 51.1; RAM network inh: -1.1; NPY-Y1 antag: 1.9

Results for COc1ccc(CCN(C)Cc2nc(-c3cnccn3)no2)cc1OC ?
NPY-Y2 PAM-ag: -1.0; NPY1 pot ag: 6.2

Results for O=C(NCCc1ccccc1)c1oc2ccccc2c1COc1ccccc1 ?
NPY-Y2 PAM-ag: -16.4; NPY1 pot ag: -25.2; WT yeast gro inh: 22.6; NPY Y2 blocker: 13.7; RAM network inh: 18.7*; NPY-Y1 antag: 9.0; RAM 5-FOA: 3.7

What do the screens show for `Cc1ccc(-c2ccc(S(=O)(=O)NCC3CCCO3)cc2)cc1` (configuration not stated)?
NPY-Y2 PAM-ag: 1.1; NPY1 pot ag: -10.0; WT yeast gro inh: 7.9; RAM network inh: 1.2; NPY-Y1 antag: -2.2

How did O=C(CSc1nc2nc(-c3cccs3)cc(C(F)(F)F)c2c(=O)[nH]1)Nc1ccc(F)c(F)c1 do in these assays?
NPY-Y2 PAM-ag: 8.8; NPY1 pot ag: 17.6; WT yeast gro inh: -17.1; RAM network inh: 4.5; NPY-Y1 antag: -6.7

Results for CCc1c(C)nc(Nc2nc(C)c3cc(OC)ccc3n2)[nH]c1=O ?
NPY-Y2 PAM-ag: 2.1; NPY1 pot ag: 4.8; WT yeast gro inh: 49.2; NPY Y2 blocker: 0.8; RAM network inh: 2.5; NPY-Y1 antag: -1.1

How did COC(=O)C/C=C/[C@@H](C)[C@@H](/C=N/OC[C@@H](C)[C@H](OCc1ccccc1)C(C)C)NS(=O)(=O)c1ccc(C)cc1 do in these assays?
NPY-Y2 PAM-ag: -5.8; NPY1 pot ag: -10.4; WT yeast gro inh: 3.5; NPY Y2 blocker: 1.5; RAM network inh: 13.0*; NPY-Y1 antag: -0.2; RAM 5-FOA: 5.0

Results for CCOc1ccc(C(C#N)N2CCOCC2)cc1OC (configuration not stated) ?
NPY-Y2 PAM-ag: -1.6; NPY1 pot ag: -22.4; WT yeast gro inh: 27.6; NPY Y2 blocker: 3.5; RAM network inh: 0.2; NPY-Y1 antag: 1.9

What do the screens show for `O=C(COc1ccccc1F)N/N=C1\CCCc2ccccc21`?
NPY-Y2 PAM-ag: 1.2; NPY1 pot ag: 12.5; WT yeast gro inh: -14.2; NPY Y2 blocker: 3.5; RAM network inh: 0.2; NPY-Y1 antag: 1.3
